Active and inactive are the calls of the source. The rule behind the calls is not given here.
What was measured:
[1] = Fraction unbound in 10% human plasma; format: ADME, cell-free; conditions: 10% plasma
Procedure, shortened: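 Free fraction measured in the presence of 10% plasma (human or rat), taken as correlating with the free fraction in whole plasma.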

[2] = molecular target: T1, Estrogen receptor (Homo sapiens) (UniProt P03372); experiment: Agonist activity at human estrogen receptor alpha by cell-based assay
T1 sequence (whole entry): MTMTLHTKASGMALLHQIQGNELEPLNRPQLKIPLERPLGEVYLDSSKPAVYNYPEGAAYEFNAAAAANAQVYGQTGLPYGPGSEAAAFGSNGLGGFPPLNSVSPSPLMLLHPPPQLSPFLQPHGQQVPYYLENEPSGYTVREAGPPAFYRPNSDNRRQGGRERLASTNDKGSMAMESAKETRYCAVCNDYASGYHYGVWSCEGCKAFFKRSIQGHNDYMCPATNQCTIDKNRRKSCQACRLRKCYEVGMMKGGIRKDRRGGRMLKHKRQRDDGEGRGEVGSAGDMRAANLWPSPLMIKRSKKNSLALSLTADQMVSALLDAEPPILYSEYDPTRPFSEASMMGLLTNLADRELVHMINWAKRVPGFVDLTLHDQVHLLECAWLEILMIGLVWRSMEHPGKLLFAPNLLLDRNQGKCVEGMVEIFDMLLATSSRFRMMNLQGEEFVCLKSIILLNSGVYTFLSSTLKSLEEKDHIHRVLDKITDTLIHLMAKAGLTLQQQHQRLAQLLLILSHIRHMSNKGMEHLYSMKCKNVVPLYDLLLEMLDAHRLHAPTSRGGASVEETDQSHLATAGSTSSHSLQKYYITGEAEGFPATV

Progesterone receptor = molecular target: T2, Progesterone receptor (Homo sapiens, UniProt P06401); experiment: Antagonist activity at human progesterone receptor beta expressed in human U2OS cells assessed as inhibition of D(-)-norgestrel-induced protein interaction with steroid receptor co-activator peptide after overnight incubation by beta-galactosidase reporter gene assay; format: cell-based
T2 sequence (P06401 whole entry): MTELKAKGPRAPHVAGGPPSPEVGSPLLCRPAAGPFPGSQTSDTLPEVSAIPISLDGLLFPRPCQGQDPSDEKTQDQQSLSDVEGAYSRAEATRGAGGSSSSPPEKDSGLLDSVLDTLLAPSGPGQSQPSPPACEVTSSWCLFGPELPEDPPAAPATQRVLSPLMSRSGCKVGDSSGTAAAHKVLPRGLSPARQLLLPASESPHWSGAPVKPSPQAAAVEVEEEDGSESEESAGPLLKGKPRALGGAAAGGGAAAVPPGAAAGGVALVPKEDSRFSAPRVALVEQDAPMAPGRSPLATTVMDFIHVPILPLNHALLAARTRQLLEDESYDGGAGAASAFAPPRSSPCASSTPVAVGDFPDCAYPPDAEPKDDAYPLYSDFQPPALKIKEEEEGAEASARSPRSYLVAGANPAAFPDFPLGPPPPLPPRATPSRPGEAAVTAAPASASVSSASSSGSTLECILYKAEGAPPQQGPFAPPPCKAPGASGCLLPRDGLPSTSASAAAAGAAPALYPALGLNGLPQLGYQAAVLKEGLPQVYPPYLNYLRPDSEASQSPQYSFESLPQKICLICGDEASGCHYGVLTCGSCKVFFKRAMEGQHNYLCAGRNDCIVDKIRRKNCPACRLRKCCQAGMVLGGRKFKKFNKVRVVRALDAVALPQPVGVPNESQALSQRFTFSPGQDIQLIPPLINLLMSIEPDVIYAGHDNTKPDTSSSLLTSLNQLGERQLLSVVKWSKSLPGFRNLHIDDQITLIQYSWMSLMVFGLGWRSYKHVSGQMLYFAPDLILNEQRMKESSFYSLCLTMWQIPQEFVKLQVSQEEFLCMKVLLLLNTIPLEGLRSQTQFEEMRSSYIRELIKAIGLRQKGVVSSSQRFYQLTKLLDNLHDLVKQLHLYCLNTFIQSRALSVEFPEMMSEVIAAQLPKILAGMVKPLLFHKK

[3] = molecular target: T3, Progesterone receptor (Homo sapiens) (UniProt P06401); experiment: Agonist activity at human progesterone receptor beta by cell-based assay
T3 sequence (whole entry): T2 sequence (P06401 whole entry)

Androgen receptor = molecular target: T4, Androgen receptor (Homo sapiens, UniProt P10275); experiment: Antagonist activity at human androgen receptor expressed in CHOK1 cells assessed as inhibition of D(-)-norgestrel-induced protein interaction with steroid receptor co-activator peptide after 24 hrs by beta-galactosidase reporter gene assay; format: cell-based, CHO-K1
T4 sequence (P10275 whole entry): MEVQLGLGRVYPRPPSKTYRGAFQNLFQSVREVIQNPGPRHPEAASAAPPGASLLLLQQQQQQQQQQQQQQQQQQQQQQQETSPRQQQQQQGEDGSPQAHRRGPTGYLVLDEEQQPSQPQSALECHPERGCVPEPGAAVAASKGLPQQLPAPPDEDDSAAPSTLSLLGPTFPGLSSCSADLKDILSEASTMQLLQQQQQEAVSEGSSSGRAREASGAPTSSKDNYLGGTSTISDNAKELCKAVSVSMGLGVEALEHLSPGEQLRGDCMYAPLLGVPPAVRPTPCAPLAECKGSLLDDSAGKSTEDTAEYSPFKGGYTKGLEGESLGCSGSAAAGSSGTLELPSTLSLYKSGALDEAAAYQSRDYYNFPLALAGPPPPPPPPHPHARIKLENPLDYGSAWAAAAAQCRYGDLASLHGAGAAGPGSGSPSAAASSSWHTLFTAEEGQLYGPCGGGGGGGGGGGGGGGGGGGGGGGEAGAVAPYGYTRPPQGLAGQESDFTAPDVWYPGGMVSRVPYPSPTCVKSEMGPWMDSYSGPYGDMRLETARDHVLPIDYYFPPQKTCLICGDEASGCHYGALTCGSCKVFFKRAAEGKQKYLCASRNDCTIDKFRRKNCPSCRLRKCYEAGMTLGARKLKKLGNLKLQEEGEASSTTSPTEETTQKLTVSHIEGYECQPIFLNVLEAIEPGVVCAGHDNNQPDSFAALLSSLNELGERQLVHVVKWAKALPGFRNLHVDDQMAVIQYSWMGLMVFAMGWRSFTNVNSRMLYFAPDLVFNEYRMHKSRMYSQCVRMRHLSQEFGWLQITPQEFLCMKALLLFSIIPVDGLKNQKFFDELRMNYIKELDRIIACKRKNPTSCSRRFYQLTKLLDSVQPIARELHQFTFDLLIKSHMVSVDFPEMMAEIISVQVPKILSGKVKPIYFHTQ

C[C@H](c1ccc(F)cc1)N1C(=O)O[C@](Cc2ccccc2)(c2nc3cc(NS(C)(=O)=O)ccc3[nH]2)C1=O
fraction unbound [1]: 0.034 | Activity [2]: inactive | IC50 (Progesterone receptor): 4.9 µM | Activity [3]: inactive | IC50 (Androgen receptor): 13 µM

C[C@H](c1ccc(F)cc1)N1C(=O)O[C@](Cc2ccccc2)(c2nc3cc(-c4cc[nH]n4)ccc3[nH]2)C1=O
fraction unbound [1]: 0.04 | Activity [2]: inactive | IC50 (Progesterone receptor): 2.9 µM | Activity [3]: inactive | IC50 (Androgen receptor): 3.1 µM

C[C@H](c1ccc(F)cc1)N1C(=O)O[C@](Cc2ccccc2)(c2nc3cc(N4CCOCC4)ccc3[nH]2)C1=O
fraction unbound [1]: 0.093 | Activity [2]: inactive | IC50 (Progesterone receptor): 1.9 µM | Activity [3]: inactive | IC50 (Androgen receptor): 7.7 µM

C[C@H](c1ccc(F)cc1)N1C(=O)O[C@](Cc2ccccc2)(c2nc3c(NS(C)(=O)=O)cccc3[nH]2)C1=O
fraction unbound [1]: 0.058 | Activity [2]: inactive | IC50 (Progesterone receptor): 8.2 µM | Activity [3]: inactive | IC50 (Androgen receptor): 11 µM

Cc1nocc1-c1ccc2[nH]c([C@@]3(Cc4ccccc4)OC(=O)N([C@H](C)c4ccc(F)cc4)C3=O)nc2c1
Activity [2]: inactive | IC50 (Progesterone receptor): 2.8 µM | Activity [3]: inactive | IC50 (Androgen receptor): 3.4 µM

C[C@H](c1ccc(F)cc1)N1C(=O)O[C@](Cc2ccccc2)(c2nc3cc(C(F)(F)F)ccc3[nH]2)C1=O
fraction unbound [1]: 0.002 | Activity [2]: inactive | IC50 (Progesterone receptor): 3.2 µM | Activity [3]: inactive | IC50 (Androgen receptor): 3 µM

C[C@H](c1ccc(F)cc1)N1C(=O)O[C@](Cc2ccccc2)(c2nc3cc(-c4cccnc4)ccc3[nH]2)C1=O
fraction unbound [1]: 0.002 | Activity [2]: inactive | IC50 (Progesterone receptor): 2.9 µM | Activity [3]: inactive | IC50 (Androgen receptor): 3.7 µM

C[C@H](c1ccc(F)cc1)N1C(=O)O[C@](Cc2ccccc2)(c2nc3cc(Cl)ccc3[nH]2)C1=O
fraction unbound [1]: 0.002 | Activity [2]: inactive | IC50 (Progesterone receptor): 2.4 µM | Activity [3]: inactive | IC50 (Androgen receptor): 3.1 µM
